In publication PMC12508127 (Nature Communications, 2025):
≈ marks a conversion by molar mass, not a printed value. Where two headings read alike, the source gives them in different places.

Key:
[1] = system: deoxynivalenol (DON) content; assay type: in vivo, wheat; settings: field; for DON content: wheat flour
Phytophthora capsica = assay type: cell-based; settings: 1.56 mg/L
[2] = system: FHB (Fusarium graminearum); settings: in vivo
Ustilaginoidea virens = assay type: cell-based; settings: 1.56 mg/L
Alternaria alternata = assay type: cell-based; settings: 1.56 mg/L
Phytophthora infestans = assay type: cell-based
[3] = system: Fusarium pseudograminearum; assay type: cell-based
[4] = Average thousand grain weight and yield increase, FHB field trial; assay type: in vivo, wheat; settings: 150 g a.i./ha
Procedure, shortened: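 Field plots (20 m2) in Huai'an, wheat variety yannong 1212, with Fusarium graminearum head blight. Test compound as 10% emulsifiable concentrate at 112.5, 150 and 180 g a.i./ha, sprayed at early and peak anthesis. Commercial fungicides served as positive controls and water as negative control. Five-point sampling, 100 mature spikes per point, pooled, air-dried and threshed. 1000 random grains weighed, three replicates per treatment.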

Alternaria solani = assay type: cell-based; settings: 1.56 mg/L
Exserohilum turcicum = assay type: cell-based; settings: 1.56 mg/L
WPM (Erysiphe graminis) = assay type: in vivo; settings: WPM field trial, 187.5 g a.i./ha
Sclerotinia sclerotiorum = assay type: cell-based; settings: 1.56 mg/L
Fusarium oxysporum = assay type: cell-based; settings: 1.56 mg/L
ScSDH = ScSDH (Saccharomyces cerevisiae, UniProt P21801+P33421+P37298+Q00711); assay: SDH activity assay; assay type: biochemical
Chain of ScSDH (Q00711 29-640): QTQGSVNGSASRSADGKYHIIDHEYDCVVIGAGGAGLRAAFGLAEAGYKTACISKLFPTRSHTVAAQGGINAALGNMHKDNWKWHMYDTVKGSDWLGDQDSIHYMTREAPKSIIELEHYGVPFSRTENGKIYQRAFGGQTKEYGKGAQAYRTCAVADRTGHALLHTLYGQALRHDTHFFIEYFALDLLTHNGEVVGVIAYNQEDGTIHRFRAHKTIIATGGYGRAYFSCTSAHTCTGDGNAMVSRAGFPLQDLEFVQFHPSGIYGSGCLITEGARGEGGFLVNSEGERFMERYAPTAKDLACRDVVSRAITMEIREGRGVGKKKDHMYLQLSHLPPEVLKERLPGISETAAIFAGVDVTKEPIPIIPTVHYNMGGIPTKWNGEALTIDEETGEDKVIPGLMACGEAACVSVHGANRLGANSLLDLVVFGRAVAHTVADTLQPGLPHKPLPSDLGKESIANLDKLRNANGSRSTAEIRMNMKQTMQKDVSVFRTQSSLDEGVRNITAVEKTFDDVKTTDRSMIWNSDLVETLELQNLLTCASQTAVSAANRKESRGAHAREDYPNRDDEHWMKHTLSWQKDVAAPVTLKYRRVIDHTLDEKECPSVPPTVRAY
Chain of ScSDH (P21801 21-266): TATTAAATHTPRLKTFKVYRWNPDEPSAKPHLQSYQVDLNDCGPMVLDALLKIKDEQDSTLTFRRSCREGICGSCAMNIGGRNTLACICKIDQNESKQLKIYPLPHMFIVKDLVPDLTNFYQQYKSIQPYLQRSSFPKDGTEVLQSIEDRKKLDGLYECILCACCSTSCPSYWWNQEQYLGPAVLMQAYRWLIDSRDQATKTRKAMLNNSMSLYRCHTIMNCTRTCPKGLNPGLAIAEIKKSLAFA
Chain of ScSDH (P33421 51-198): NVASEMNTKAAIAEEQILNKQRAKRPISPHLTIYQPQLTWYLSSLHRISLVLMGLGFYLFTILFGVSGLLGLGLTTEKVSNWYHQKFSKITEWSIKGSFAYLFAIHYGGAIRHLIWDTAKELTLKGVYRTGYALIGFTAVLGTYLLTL
Chain of ScSDH (P37298 32-181): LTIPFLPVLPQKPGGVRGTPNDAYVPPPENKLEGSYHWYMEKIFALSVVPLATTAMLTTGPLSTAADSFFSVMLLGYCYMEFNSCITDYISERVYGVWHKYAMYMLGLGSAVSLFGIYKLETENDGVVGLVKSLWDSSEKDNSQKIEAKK

Fusarium graminearum = assay type: cell-based
[5] = system: cucumber powdery mildew (CPM, Sphaerotheca fuliginea); settings: in vivo
porcine SDH = porcine SDH (Sus scrofa, UniProt A5GZW8+D0VWV4+Q007T0); assay: SDH activity assay; assay type: biochemical; settings: read-out: Ki, Porcine; inhibition constant against porcine SDH
Chain of porcine SDH (Q0QF01 43-664 partner): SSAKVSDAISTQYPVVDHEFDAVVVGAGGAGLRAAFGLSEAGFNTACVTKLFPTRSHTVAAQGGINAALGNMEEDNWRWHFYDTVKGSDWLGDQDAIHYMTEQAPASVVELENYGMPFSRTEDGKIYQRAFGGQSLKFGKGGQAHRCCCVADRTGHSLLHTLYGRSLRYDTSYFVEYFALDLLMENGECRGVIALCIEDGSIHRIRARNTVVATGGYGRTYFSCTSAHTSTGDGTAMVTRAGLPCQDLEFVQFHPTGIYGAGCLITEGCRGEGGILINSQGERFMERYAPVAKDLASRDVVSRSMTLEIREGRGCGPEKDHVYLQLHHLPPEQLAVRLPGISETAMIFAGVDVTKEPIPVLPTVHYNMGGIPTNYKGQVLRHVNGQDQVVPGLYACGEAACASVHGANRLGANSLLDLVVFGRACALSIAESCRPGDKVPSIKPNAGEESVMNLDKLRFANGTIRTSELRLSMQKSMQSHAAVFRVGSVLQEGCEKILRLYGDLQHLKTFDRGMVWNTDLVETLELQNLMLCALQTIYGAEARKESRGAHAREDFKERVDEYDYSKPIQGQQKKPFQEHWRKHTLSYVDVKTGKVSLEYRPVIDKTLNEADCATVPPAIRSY
Chain of porcine SDH (Q007T0 29-280): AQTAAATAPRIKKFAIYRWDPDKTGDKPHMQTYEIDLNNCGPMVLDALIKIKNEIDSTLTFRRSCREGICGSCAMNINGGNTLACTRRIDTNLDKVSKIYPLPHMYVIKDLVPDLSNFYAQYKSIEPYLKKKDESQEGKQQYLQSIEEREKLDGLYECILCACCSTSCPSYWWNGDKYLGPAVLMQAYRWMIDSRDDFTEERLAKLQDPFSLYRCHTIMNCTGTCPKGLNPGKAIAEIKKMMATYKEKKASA
Chain of porcine SDH (D0VWV4 30-169): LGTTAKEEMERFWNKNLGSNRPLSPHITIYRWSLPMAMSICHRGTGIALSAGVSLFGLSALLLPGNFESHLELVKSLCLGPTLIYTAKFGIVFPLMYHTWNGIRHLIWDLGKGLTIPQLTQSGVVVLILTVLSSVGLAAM
Chain of porcine SDH (A5GZW8 57-159 limits assumed): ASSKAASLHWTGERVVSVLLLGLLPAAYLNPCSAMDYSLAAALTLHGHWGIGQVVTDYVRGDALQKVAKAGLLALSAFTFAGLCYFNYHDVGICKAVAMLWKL

[6] = system: wheat powdery mildew (WPM, Erysiphe graminis); assay type: in vivo; settings: greenhouse
[7] = system: zebrafish (Brachydanio rerio H-B.); assay: Acute toxicity zebrafish, static test; assay type: in vivo
Procedure, shortened: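 Juvenile zebrafish (not sexually mature) held at 22–23 °C on a 16–8 h light-dark cycle. Static exposure followed the national fish acute toxicity guideline. Definitive test used 1.20, 1.00, 0.833, 0.694, 0.578 and 0.482 mg a.i./L, with dechlorinated tap water as blank control. One replicate of 10 fish per group.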

C=C(CN(C(=O)c1c(C(F)F)nn(C)c1F)C1CC1)c1ccc(Cl)cc1Cl [E8, enprocymid]
DON inhibition rate (%) ([1]; 150 g a.i./ha): 86.05%
DON inhibition rate (%) ([1]; 180 g a.i./ha): 89.40%
DON content ([1]; 150 g a.i./ha): 217.5 µg/kg
DON content ([1]; 180 g a.i./ha): 165.3 µg/kg
inhibition rate (%), Pc (Phytophthora capsica): 76.33%
Control efficiency (%) [2]: 88.81%
inhibition rate (%), Uv (Ustilaginoidea virens): 100.00%
inhibition rate (%), Aa (Alternaria alternata): 95.67%
inhibition rate (%), Pi (Phytophthora infestans): 81.97%
inhibition rate (%), Fp [3]: 85.33%
Yield increase rate (%) [4]: 10.18%
inhibition rate (%), As (Alternaria solani): 80.00%
inhibition rate (%), Et (Exserohilum turcicum): 100.00%
Control efficiency (%) (WPM (Erysiphe graminis)): 92.38%
inhibition rate (%), Ss (Sclerotinia sclerotiorum): 74.67%
inhibition rate (%), Fo (Fusarium oxysporum): 87.33%
potency relative to PYD (IC50) (ScSDH; E8 IC50 vs PYD IC50, ScSDH): ~1.3 fold
IC50 (ScSDH; against ScSDH): 30 ± 3 nM
Species selectivity (ScSDH; ratio of Ki for porcine SDH and ScSDH): 14.78
Ki (ScSDH; read-out: Ki, Yeast, inhibition constant against ScSDH): 19 ± 1 nM
inhibition rate (%), Fg (Fusarium graminearum): 97.31%
EC50 [5]: 0.5431 µg/mL (≈ 1.3 µM)
Ki (porcine SDH): 281 ± 14 nM
EC50 ([6]; WPM): 0.0462 µg/mL (≈ 0.11 µM)
activity against WPM relative to PYD [6]: over 20 fold
Toxicity level ([7]; by LC50 (96 h)): moderately toxic
LC50 (96 h) ([7]; static test, 96 h): 1.01 mg a.i./L

CC(C)(C)C(O)(CCc1ccc(Cl)cc1)Cn1cncn1 (centres unmarked) [tebuconazole]
Control efficiency (%) [2]: 84.45%

OCC1=C[C@H](N[C@H]2C[C@H](CO)[C@@H](O[C@@H]3O[C@H](CO)[C@@H](O)[C@H](O)[C@H]3O)[C@H](O)[C@H]2O)[C@H](O)[C@@H](O)[C@@H]1O [validamycin]
Control efficiency (%) [2]: 48.42%
